For data set [1], the target named is Nonstructural protein 3 (Zika virus, UniProt A0A024AXB9). Briefly: Inhibition Zika virus NS2B (47 to 95 residues)/NS3 (1 to 170 residues) protease expressed in Escherichia coli BL21 using 7-amino-4-methylcoumarin as substrate by fluorescence assay. A digest of the protocol: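 Single-chain NS2B(47–95)–Gly4-Ser-Gly4–NS3(1–170) enzyme at 1 nM in 20 mM HEPES pH 7.3 with 0.05% Triton X-100. Compound (1 nM–10 µM, triplicate) is preincubated 10 min before adding Bz-Nle-Lys-Lys-Arg-AMC at 20 µM. Fluorescence (Ex 360/Em 460 nm) is read every 30 s. IC50 comes from dose-response fitting of initial velocities, 3 independent experiments with SD.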
Sequence of Nonstructural protein 3 (A0A024AXB9 whole entry, the tested form may be a part): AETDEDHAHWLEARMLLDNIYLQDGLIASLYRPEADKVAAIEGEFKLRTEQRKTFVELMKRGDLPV

Data set [2] addresses Genome polyprotein (dengue virus type 2, UniProt P29990). The data set is described as follows: Inhibition Dengue serotype-2 NS3B/NS3 protease using 7-amino-4-methylcoumarin as substrate by fluorescence assay.
Data set [3] concerns the target Genome polyprotein (West Nile virus, UniProt P06935). Briefly: Inhibition West Nile virus NS3B/NS3 protease using 7-amino-4-methylcoumarin as substrate by fluorescence assay.
For data set [4], the system named is U-87 MG. Briefly: Cytotoxicity against human U87 cells assessed as inhibition of proliferation at 10 uM by MTT assay. Conditions: u-87mg atcc. The format is cell-based.
The subject of data set [5] is Vero. Briefly: Cytotoxicity against African green monkey Vero cells assessed as inhibition of proliferation at 10 uM by MTT assay. The format is cell-based. Conditions: chlorocebus sabaeus.

Sequence of Genome polyprotein (West Nile virus, UniProt P06935) (P06935 1371-1501 limits assumed): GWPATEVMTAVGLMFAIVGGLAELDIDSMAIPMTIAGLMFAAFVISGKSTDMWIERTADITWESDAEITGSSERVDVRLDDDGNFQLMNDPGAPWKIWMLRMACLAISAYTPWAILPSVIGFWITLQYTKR
Sequence of Genome polyprotein (West Nile virus, UniProt P06935) (P06935 1502-2120 limits assumed): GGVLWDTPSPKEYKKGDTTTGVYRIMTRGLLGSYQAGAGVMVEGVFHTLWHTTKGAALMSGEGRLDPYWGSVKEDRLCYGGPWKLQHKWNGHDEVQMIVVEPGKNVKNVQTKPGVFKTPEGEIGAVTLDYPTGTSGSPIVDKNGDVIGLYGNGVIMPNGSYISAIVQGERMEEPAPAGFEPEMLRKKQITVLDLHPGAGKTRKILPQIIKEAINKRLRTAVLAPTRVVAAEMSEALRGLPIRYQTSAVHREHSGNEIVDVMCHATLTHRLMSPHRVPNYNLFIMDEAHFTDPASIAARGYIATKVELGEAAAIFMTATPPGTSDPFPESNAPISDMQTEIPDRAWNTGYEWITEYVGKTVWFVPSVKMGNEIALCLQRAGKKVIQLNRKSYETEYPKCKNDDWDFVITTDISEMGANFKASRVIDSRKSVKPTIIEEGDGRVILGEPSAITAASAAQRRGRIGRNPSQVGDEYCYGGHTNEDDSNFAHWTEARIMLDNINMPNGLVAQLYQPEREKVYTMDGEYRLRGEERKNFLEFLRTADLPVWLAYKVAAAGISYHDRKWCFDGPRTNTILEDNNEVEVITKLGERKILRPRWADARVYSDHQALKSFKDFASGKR
Sequence of Genome polyprotein (dengue virus type 2, UniProt P29990) (P29990 1346-1475 limits assumed): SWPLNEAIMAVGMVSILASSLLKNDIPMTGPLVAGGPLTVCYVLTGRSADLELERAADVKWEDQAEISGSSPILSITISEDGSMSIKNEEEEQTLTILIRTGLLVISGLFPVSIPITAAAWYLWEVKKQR
Sequence of Genome polyprotein (dengue virus type 2, UniProt P29990) (P29990 1476-2093 limits assumed): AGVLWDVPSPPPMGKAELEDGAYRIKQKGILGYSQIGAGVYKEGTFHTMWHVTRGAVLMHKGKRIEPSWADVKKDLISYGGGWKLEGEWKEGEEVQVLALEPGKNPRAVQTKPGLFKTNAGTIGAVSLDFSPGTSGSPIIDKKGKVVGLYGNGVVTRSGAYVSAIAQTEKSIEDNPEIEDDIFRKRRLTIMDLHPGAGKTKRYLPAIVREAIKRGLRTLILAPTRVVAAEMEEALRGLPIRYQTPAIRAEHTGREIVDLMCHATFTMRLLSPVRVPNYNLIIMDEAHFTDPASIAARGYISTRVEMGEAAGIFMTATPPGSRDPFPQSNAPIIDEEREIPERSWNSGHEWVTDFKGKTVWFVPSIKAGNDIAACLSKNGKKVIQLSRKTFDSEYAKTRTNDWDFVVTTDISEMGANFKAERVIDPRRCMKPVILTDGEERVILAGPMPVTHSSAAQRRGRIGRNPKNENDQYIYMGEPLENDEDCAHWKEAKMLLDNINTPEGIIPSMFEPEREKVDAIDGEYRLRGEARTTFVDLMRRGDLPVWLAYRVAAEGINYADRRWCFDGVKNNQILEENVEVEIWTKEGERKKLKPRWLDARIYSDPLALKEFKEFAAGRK

Compound `NCc1cccc(-c2ncc(OCC3CCNCC3)nc2-c2ccc(-c3ccoc3)cc2)c1` displayed an IC50 in data set [1] of 2.9 µM. Regarding `Ic1ccc(-c2ncc(OCCC3CCNCC3)nc2-c2ccc(I)cc2)cc1`, the half-maximal inhibitory concentration (IC50) in data set [2] is 10.2 µM; in data set [1] it was 4.7 µM; in data set [3], 1.8 µM. In turn, `NCc1ccc(-c2ncc(NCC3CCNCC3)nc2-c2ccc(-c3ccoc3)cc2F)cc1` displayed an IC50 in data set [1] of 2.3 µM. In data set [1], `NCc1ccc(-c2ncc(OCC3CCNCC3)nc2-c2ccc(C3CCNCC3)cc2)cc1` displayed an IC50 of 3.1 µM. For the same compound, the Activity entry in data set [4] and in data set [5] was “Non-Toxic” throughout. The compound `CN(C)Cc1ccc(-c2nc(OCC3CCNCC3)cnc2-c2cccnc2)cc1` came in with an IC50 in data set [1] of 9.9 µM. Consider `COc1cc(CN)ccc1-c1nc(OCC2CCNCC2)cnc1-c1ccncc1`, for which half-maximal inhibition in data set [1] (IC50) required 3.5 µM. In the case of `NCc1ccc(-c2nc(OCC3CCNCC3)c3nccn3c2-c2ccc(CN)cc2)cc1`, in data set [1], the IC50 amounted to 9.3 µM.

In turn, `NCc1ccc(-c2nc(OCCN3CCNCC3)cnc2-c2ccc(-c3ccoc3)cc2)cc1` showed an IC50 in data set [1] of 1.8 µM. Still for that read-out and setting: the value for `NCc1ccc(-c2ncc(OCc3ccccc3)nc2-c2ccc(-c3ccoc3)cc2)cc1` was 3.2 µM. On to `Cc1cc(CN)ccc1-c1ncc(OCC2CCNCC2)nc1-c1ccc(CN)cc1C`, for which the IC50 was found to be 6.3 µM in data set [2], 2.1 µM in data set [1] and 3.6 µM in data set [3].

In the case of `NCc1ccc(-c2cc(CNCC3CCNCC3)sc2-c2ccc(CN)cc2)cc1`, the IC50 in data set [1] was 10.7 µM; in data set [3], more than 50 µM. Compound `NCc1ccc(-c2ncc(OCC3CCNCC3)nc2-c2ccc(CN)cc2)cc1` displayed an IC50 in data set [1] of 0.62 µM. As to `N#Cc1cc(-c2nc(OCC3CCNCC3)cnc2-c2ccc(CN)cc2)ccc1-c1ccoc1`, in data set [1], the IC50 was determined as 1.8 µM. Also, the Activity result in data set [4] and in data set [5] was “Non-Toxic” each time. Take `NCc1ccc(-c2ncc(OCCC3CCNCC3)nc2-c2ccc(-c3ccoc3)cc2)cc1`: the IC50 in data set [1] was 1.3 µM.

For `NC(=O)c1ccc(-c2ncc(OCC3CCNCC3)nc2-c2ccc(-c3ccoc3)cc2)cc1F`, the IC50 in data set [1] is 2.3 µM. As to `CC(=O)NCc1ccc(-c2ncc(OCC3CCNCC3)nc2-c2ccc(CN)cc2)cc1`, the IC50 in data set [1] was determined as 30 µM. The compound `Cc1cc(-c2nc(OCC3CCNCC3)cnc2-c2ccc(CN)cc2)ccc1-c1ccoc1` gave an IC50 in data set [1] of 10.6 µM. In addition, the Activity result in data set [4] and in data set [5] was “Non-Toxic” each time. Regarding `CN(C)Cc1ccc(-c2ncc(OCC3CCNCC3)nc2-c2ccc(CN(C)C)cc2)cc1`, the IC50 in data set [1] amounted to 0.39 µM. Same read-out and setting: to `CNCCOc1cnc(-c2ccc(CN)cc2)c(-c2ccc(-c3ccoc3)cc2)n1` belongs 2.1 µM; to `NCc1ccc(-c2nc(N3CCC[C@@H](N)C3)c3nccn3c2-c2ccc(CN)cc2)cc1`, 3.5 µM; to `ONCc1ccc(-c2ncc(OCC3CCNCC3)nc2-c2ccc(-c3ccoc3)cc2)cc1`, 1.2 µM. The same measure, in the same setting: the value for `Cc1noc(C)c1-c1nc(OCC2CCNCC2)cnc1-c1ccc(CN)cc1` was 11.1 µM. Compound `NCc1ccc(-c2ncc(OCC3CCNCC3)nc2-c2ccc(C3=CCNCC3)cc2)cc1` yielded an IC50 in data set [1] of 2.9 µM. Also, the Activity result in data set [4] and in data set [5] was “Non-Toxic” throughout.

`NCc1ccc(-c2ncc(OCC3CCNCC3)nc2-c2ccc(C3CCOC3)cc2)cc1` (stereo unspecified) showed an IC50 in data set [1] of 0.59 µM. The Activity result in data set [4] and in data set [5] was “Non-Toxic” in each case. As to `NCc1ccc(-c2ncc(OCC3CCNCC3)nc2-c2ccc(N3CCCC3)cc2)cc1`, it took 2.5 µM to reach half-maximal inhibition in data set [1] (IC50). The Activity entry in data set [4] and in data set [5] was “Non-Toxic” in each case.

On to `CC(=O)NCc1ccc(-c2ncc(OCC3CCNCC3)nc2-c2ccc(CNC(C)=O)cc2)cc1`, for which, in data set [1], the IC50 is more than 10 µM. In turn, `COc1cc(-c2nc(OCC3CCNCC3)cnc2-c2ccc(CN)cc2)ccc1-c1ccoc1` registered an IC50 in data set [1] of 8 µM. Also, the Activity entry in data set [4] and in data set [5] was “Non-Toxic” each time. In data set [1], `COc1cc(-c2ccoc2)ccc1-c1nc(OCC2CCNCC2)cnc1-c1ccc(CN)cc1` came in with an IC50 of 1.9 µM. Also, the Activity entry in data set [4] and in data set [5] was “Non-Toxic” in each case. Consider `OCc1ccc(-c2ncc(OCCC3CCNCC3)nc2-c2ccc(CO)cc2)cc1`, for which, in data set [1], the IC50 turned out to be 2.1 µM.

As for `Cc1cc(CN)ccc1-c1ncc(OCC2CCNCC2)nc1-c1ccc(-c2ccoc2)cc1`, inhibition in data set [1] was half-maximal at 2.6 µM (IC50). The compound `CN(C)Cc1ccc(-c2nc(OCC3CCNCC3)cnc2-c2ccc(O)cc2)cc1` showed an IC50 in data set [1] of 20.5 µM.

The compound `Cc1noc(C)c1-c1ccc(-c2nc(OCC3CCNCC3)cnc2-c2ccc(CN)cc2)cc1` gave an IC50 in data set [1] of more than 10 µM.

`NCc1ccc(-c2ncc(OC3CCNCC3)nc2-c2ccc(-c3ccoc3)cc2)cc1` had an IC50 in data set [1] of 1.6 µM. On the same count and under the same terms, to `COc1cc(-c2ncc(OCC3CCNCC3)nc2-c2ccc(-c3ccsc3)cc2)ccc1C(N)=O` belongs 4.7 µM; to `NCc1ccc(-c2ncc(OCC3CCNCC3)nc2-c2ccc(CN)c(F)c2)cc1`, more than 50 µM; to `NCc1ccc(-c2nc(OCCC3CCNCC3)cnc2-c2ccncc2)cc1`, 1.7 µM.

In the case of `CN(C)Cc1ccc(-c2nc(OCC3CCNCC3)cnc2-c2ccc(-c3ccoc3)cc2)cc1`, in data set [1], the IC50 was 1.8 µM. As to `NCCCOc1cnc(-c2ccc(CN)cc2)c(-c2ccc(-c3ccoc3)cc2)n1`, the 50% inhibitory concentration (IC50) in data set [1] is 1.3 µM.

Regarding `OCc1ccc(-c2ncc(OCC3CCNCC3)nc2-c2ccc(CO)cc2)cc1`, half-maximal inhibition in data set [1] (IC50) required 0.51 µM. Regarding `NCc1ccc(-c2ccc(NCC3CCNCC3)nc2-c2ccc(CN)cc2)cc1`, it took 3.7 µM to reach half-maximal inhibition in data set [1] (IC50). The same measure, in the same setting: to `NCc1ccc(-c2ncc(NCC3CCNCC3)nc2C(=O)Nc2ccc(-c3ccoc3)cc2)cc1` belongs 1.1 µM. Same read-out and setting: to `NCc1ccc(-c2nc(N3CC[C@H](N)C3)c3nccn3c2-c2ccc(CN)cc2)cc1` belongs 19.3 µM. In data set [1], `NCc1ccc(-c2ncc(OCC3CCNCC3)nc2-c2ccc(C3CCCCC3)cc2)cc1` displayed an IC50 of 16.2 µM. Moreover, the Activity entry in data set [4] and in data set [5] was “Non-Toxic” each time.

Consider `NCc1ccc(-c2ncc(OCC3CCNCC3)nc2-c2ccc(-n3cc(CO)nn3)cc2)cc1`, for which the IC50 in data set [1] was more than 10 µM. Take `NCc1ccc(-c2ncc(OCC3CCNCC3)nc2-c2ccc(C(=O)N3CCOCC3)cc2)cc1`: the IC50 in data set [1] is more than 10 µM. Besides, the Activity result in data set [4] and in data set [5] was “Non-Toxic” each time. In data set [1], `NCc1ccc(-c2ncc(OCC3CCNCC3)nc2-c2ccc(-c3ccoc3)cc2CO)cc1` came in with an IC50 of more than 10 µM. Further, the Activity result in data set [4] and in data set [5] was “Non-Toxic” throughout. Turning to `Ic1ccc(-c2ncc(OCC3CCNCC3)nc2-c2ccc(I)cc2)cc1`, inhibition in data set [1] was half-maximal at 0.52 µM (IC50). In turn, `NCc1ccc(-c2ncc(OCC3CCNCC3)nc2-c2cccc(C3CCOC3)c2)cc1` (stereo unspecified) came in with a half-inhibitory concentration (IC50) in data set [1] of more than 10 µM. For the same compound, the Activity entry in data set [4] and in data set [5] was “Non-Toxic” each time. Turning to `NCc1ccc(-c2ncc(OCC3CCNCC3)nc2-c2ccc(C(=O)N3CCCCC3)cc2)cc1`, in data set [1], the midpoint of inhibition, the IC50, lay at 3.5 µM. Also, the Activity entry in data set [4] and in data set [5] was “Non-Toxic” throughout. Compound `NCc1ccc(-c2ncc(OCC3CCNCC3)nc2-c2ccc(-n3ccnn3)cc2)cc1` had an IC50 in data set [1] of more than 10 µM. For `c1cc(-c2ccc(-c3ncc(OCC4CCNCC4)nc3-c3ccc(-c4ccoc4)cc3)cc2)co1`, in data set [1], the IC50 was found to be 1 µM. In data set [1], `NCc1ccc(-c2ncc(OCC3CCNCC3)nc2-c2ccc(-c3ccoc3)cc2F)cc1` displayed an IC50 of 8.4 µM. In addition, the Activity result in data set [4] and in data set [5] was “Non-Toxic” each time.

In turn, `Cc1cc(-c2ccoc2)ccc1-c1nc(OCC2CCNCC2)cnc1-c1ccc(CN)cc1` yielded an IC50 in data set [1] of 17.1 µM. In addition, the Activity entry in data set [4] and in data set [5] was “Non-Toxic” each time. On to `NCc1ccc(-c2ncc(OCC3CCNCC3)nc2-c2ccc(C(=O)N3CCCC3)cc2)cc1`, for which the 50% inhibitory concentration (IC50) in data set [1] came out at 13 µM. Moreover, the Activity result in data set [4] and in data set [5] was “Non-Toxic” each time. Compound `CC(=O)OCc1ccc(-c2ncc(OCC3CCNCC3)nc2-c2ccc(COC(C)=O)cc2)cc1` gave an IC50 in data set [1] of more than 10 µM. On the same count and under the same terms, to `NCc1ccc(-c2ncc(OCCN3CCNCC3)nc2-c2ccc(CN)cc2)cc1` belongs more than 10 µM.

Take `NCc1ccc(-c2nc(N)c(OCC3CCNCC3)nc2-c2ccc(CN)cc2)cc1`: half-maximal inhibition in data set [1] (IC50) was put at 2.1 µM. Compound `NCc1ccc(-c2nc(OCC3CCNCC3)cnc2-c2ccc(O)cc2)cc1` showed an IC50 in data set [1] of 8.1 µM. With `Ic1ccc(-c2ncc(OCCCC3CCNCC3)nc2-c2ccc(I)cc2)cc1`, the 50% inhibitory concentration (IC50) in data set [1] was more than 10 µM. Still for that read-out and setting: the value for `NCc1ccc(-c2nc(OCC3CCNCC3)cnc2-c2ccncc2)cc1` was 0.32 µM. `NCc1ccc(-c2ncc(OCC3CCNCC3)nc2-c2ccc(N3CCCCC3)cc2)cc1` came in with an IC50 in data set [1] of more than 10 µM. Further, the Activity entry in data set [4] and in data set [5] was “Non-Toxic” throughout.

As for `NCc1ccc(-c2ncc(OCC3CCNCC3)nc2-c2ccc(N3CCOCC3)cc2)cc1`, the IC50 in data set [1] was more than 10 µM. In addition, the Activity entry in data set [4] and in data set [5] was “Non-Toxic” in each case. On to `NCc1ccc(-c2ncc(OCCC3CCNCC3)nc2-c2ccc(CN)cc2)cc1`, for which the IC50 in data set [1] is more than 10 µM.

For `NCc1ccc(-c2ncc(OCC3CCNCC3)nc2-c2cccc3[nH]cnc23)cc1`, the IC50 in data set [1] is 1.6 µM. The same measure, in the same setting: the value for `CN(C)Cc1ccc(-c2ncc(OCC3CCNCC3)nc2-c2ccc(-c3ccoc3)cc2)cc1` was 6.1 µM.

As usually defined, the IC50 is the point on the concentration scale where inhibition reaches its midpoint.
